Screening data from PubChem.
HSF1 activator – increases HSF-1 driven luciferase reporter signal. NIH3T3-HGL HSF-1 luciferase reporter, MG132, 8 h; 100% = twice DMSO control signal. activation, % at 9 µM. 300,000 compounds, 1.7% hits. AID 504408;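 active = mean replicate activation of at least 50% with a set share of replicates each reaching 50%; inconclusive = only one of those two conditions met; inactive = mean below 50% and too few replicates reaching it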;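 also: 0% = median of the neutral control wells and 100% = twice that signal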
Jurkat NFkB inh – lowers PMA/ionomycin-induced NF-kB signal in Jurkat cells; PMA/ionomycin-induced NF-kB luciferase reporter, luminescence; inhibition, % at 4 µM; 330,000 compounds, 0.53% hits; in the data active = inhibition above about 50%
697 NFkB inh – lowers PMA/ionomycin-induced NF-kB signal in 697 B cells | 330,000 compounds, 0.33% hits | inhibition, % at 4 µM | 697 B-cell NF-kB luciferase reporter, 16 h; in the data active = inhibition above about 35%
HSF1 inh – HSF1 inhibition | activity change, negative = inhibition, % at 7.5 µM (by protocol) | NIH3T3-HGL HSE-luciferase, MG132-induced, luminescence 8 h; active compounds read low | 300,000 compounds, 0.77% hits;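 active = more than half of replicate wells show activity change below -50%, luminescence cut by over half; inconclusive = some wells, but at most half, below -50%; inactive = no replicate well below -50%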;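 also: luciferase reports HSF-1 transcriptional activity via heat shock element; 0% = median of DMSO wells and -100% = zero luminescence signal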
T cruzi inh – T. cruzi replication inhibition; T. cruzi beta-gal in NIH3T3, luminescence, 90 h; AID 1885; 300,000 compounds, 1.4% hits; inhibition, % (test concentration not listed);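 active = mean inhibition across valid replicates above about 55%, limit read from the data; inconclusive = mean below that limit but half or more replicates reach it; inactive = mean below it, under half of replicates reach it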;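 also: signal also drops with host cell toxicity which is not excluded here; 0% = plate median of DMSO wells and 100% = zero luminescence signal; higher percent means less beta-gal luminescence so fewer parasites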
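Assay system: NIH/3T3 fibroblasts plus reporter T. cruzi. Amount: NIH/3T3 cells, 5,000 per well. Buffer or medium: DMEM, 2% fetal bovine serum. Doses: compound pinned at 50 nL/well, DMSO. Schedule: ≥90 h infection period, 3 h prior cell attachment. Signal: luminescent β-galactosidase signal after 60 min lysis. Read-out: parasite load inhibition, %.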
GPR7 antag – blocks human GPR7 receptor signaling | 290,000 compounds, 1.1% hits | AID 1861 | GPR7-expressing cells, fluorescence antagonist assay | P48145 | inhibition, % at 4.4 µM; in the data active = inhibition above about 16%, passing the limit was not always enough;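 also: cells stimulated with the agonist NPW; 0% = agonist with vehicle and 100% = vehicle without agonist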
Target sequence (P48145 whole entry, looked up): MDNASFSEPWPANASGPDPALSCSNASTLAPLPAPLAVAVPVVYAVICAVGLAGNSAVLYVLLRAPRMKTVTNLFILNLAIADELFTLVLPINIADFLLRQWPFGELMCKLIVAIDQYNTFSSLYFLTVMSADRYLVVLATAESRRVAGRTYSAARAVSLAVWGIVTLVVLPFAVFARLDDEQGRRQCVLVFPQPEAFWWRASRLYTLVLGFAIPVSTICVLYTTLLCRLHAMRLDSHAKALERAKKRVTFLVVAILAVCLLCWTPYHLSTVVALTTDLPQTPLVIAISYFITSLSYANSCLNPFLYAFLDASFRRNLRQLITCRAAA
* marks the source's active call; other numbers are inactive results; ? = inconclusive; . = no result given. This is a sample that favours compounds with a hit; in the whole collection about 4.8% have one here.

SMILES | HSF1 activator | Jurkat NFkB inh | 697 NFkB inh | HSF1 inh | T cruzi inh | GPR7 antag
O=C(CCc1ccccc1)Nc1cccc([N+](=O)[O-])c1 | -82 | -10 | 0 | -76* | 0 | -13
CCn1c(SCC(=O)NC2(C#N)CCCCC2)nc2ccccc2c1=O | 2 | -4 | 12 | 1 | 11 | .
COc1ccccc1C(CNC(=O)CNC(=O)c1ccccc1Cl)N1CCCC1 (stereo not given) | . | -1 | 5 | . | . | .
Cc1nc(Nc2ccccc2)sc1C(=O)c1ccc(F)cc1 | 31 | -53 | -72 | 8 | 6 | 7
Oc1ccc(-c2csc(Nc3ccccn3)n2)cc1 | 63* | -121 | -175 | 30 | 31 | -13
O=C(NNS(=O)(=O)c1cccc(Cl)c1)c1cc(-c2ccc(F)cc2)nc2ccccc12 | 25 | 5 | -10 | 9 | -13 | -12
Cc1c(N2C(=O)C(=O)/C(=C(/O)c3ccc(Cl)cc3)C2c2ccccc2)c(=O)n(-c2ccccc2)n1C (stereo not given) | 1 | 2 | -12 | 3 | -7 | -8
NNC(=O)c1cccc(Cn2cc(Br)c([N+](=O)[O-])n2)c1 | 12 | -8 | 23 | 6 | 46 | -16
Cc1cccc2cc(CN(Cc3ccc(F)cc3)Cc3nnnn3C3CCCC3)c(=O)[nH]c12 | -4 | -12 | -14 | 0 | 56* | 4
CSCCC(NS(=O)(=O)c1ccccc1F)C(=O)NCc1cccnc1 (stereo not given) | 10 | 12 | 1 | 1 | 2 | .
Cc1cc(C)nc(SCC(=O)OCC(=O)Nc2ccccc2)n1 | 14 | -1 | -1 | -5 | -2 | -1
CCCSc1nnc(-c2cccc(S(=O)(=O)N(C)C)c2)n1-c1cc(OC)ccc1OC | -3 | 1 | -14 | 4 | 7 | 20*
O=c1c(-c2nc3ccccc3s2)cccn1Cc1ccccc1 | 93* | -127 | -118 | 50 | 17 | -7
Nc1cccc(/C=C/c2ccncc2)c1 | 54* | -6 | 7 | 8 | 36 | 4
CCCN(CC(=O)Nc1ccc(Cl)cc1Cl)C(=O)/C=C/c1ccco1 | 64* | -14 | -22 | 50 | -16 | -9
CCN(CC)CCCNC(=O)CSc1c2c(nc3cc(Cl)ccc13)CCCC2 | 202* | -2 | -15 | 154 | 29 | -12
N#Cc1ccsc1NC(=O)COC(=O)c1ccc(NC(N)=O)cc1 | 35 | -102 | -83 | 19 | -5 | 0
O=C(NCC1CCCO1)c1nn2c(C(F)(F)F)cc(-c3cc(Br)cs3)nc2c1Br (stereo not given) | 62* | -6 | 4 | 19 | 4 | 4
Cc1ccc(NC(=O)N2CCc3ccccc32)cc1 | 63* | -131 | -248 | 40 | -1 | -14
Clc1ccc(OCc2nc3ccccc3[nH]2)cc1 | 77* | -75 | -130 | 43 | -19 | -16
COc1cc(NC(=O)c2ccc([N+](=O)[O-])o2)ccc1NC(=O)c1ccco1 | 125* | 21 | -30 | 97 | 30 | -7
CCOc1ccc(NC(=S)N(CCN2CCOCC2)Cc2cc3cc4c(cc3[nH]c2=O)OCCO4)cc1 | 4 | 2 | 9 | -12 | 11 | -8
CCN1CCN(c2ccc(S(=O)(=O)N3CCCCC3)cc2NC(=O)c2ccccc2)CC1 | 2 | -1 | 1 | -2 | 31 | .
CC(=O)Nc1ncnc2c1c(-c1ccc(Cl)cc1)nn2C(C)(C)C | -19 | -11 | -39 | -15 | 61* | -4
Cc1ccc2cc(CN(c3ccccc3C)S(=O)(=O)c3ccccc3)c(=O)[nH]c2c1 | 3 | -5 | -46 | 2 | 2 | -3
SMILES | HSF1 activator | Jurkat NFkB inh | 697 NFkB inh | HSF1 inh | T cruzi inh | GPR7 antag
N#C/C(=C\c1ccc(OCc2ccc(Br)cc2)cc1)C(=O)Nc1cccc(C(=O)O)c1 | 72* | . | . | 34 | -11 | -3
COc1ccc(CN2C(=NC(=O)CCC3CCCC3)SC3CS(=O)(=O)CC32)cc1 (stereo not given) | -78 | -2 | -31 | -71* | 0 | -8
CN(C)c1ccc(C2Nc3ccccc3C(=O)N2CCCN2CCOCC2)cc1 (stereo not given) | -74 | -8 | -18 | -68* | -2 | -8
O=C(Cc1cccs1)N/N=C/C=C\c1ccco1 | 92* | 13 | 8 | 64 | -4 | -10
O=C(O)c1ccc(N/N=C/c2cn(Cc3ccccc3F)c3ccccc23)cc1 | -70 | -22 | -110 | -64* | -5 | -11
COCCn1nnnc1C(c1ccc(OC)c(OC)c1)N1CCc2ccccc21 (stereo not given) | 15 | 1 | 7 | 7 | 1 | -6
O=C(CNC(=O)c1cccs1)OCC(=O)c1ccccc1Cl | . | -2 | 0 | . | . | 2
O=C(N[C@@H](Cc1ccccc1)C(=O)OCc1ccccc1)c1nc[nH]c1C(=O)N1CCNCC1 | . | -2 | 12 | . | . | .
O=C(Nc1cccc2ccccc12)NC1Cc2ccccc2C1 | 13 | 9 | 19 | 4 | 0 | -8
Cc1cc(OCc2cc(C(=O)N3CCCCCC3)no2)cc(C)c1Cl | 13 | -74 | -96 | 2 | 9 | -1
COc1ccc(/C=C2\SC(=S)N(CCCC(=O)Nc3cccc(C(=O)O)c3)C2=O)cc1OC | -8 | 4 | 8 | -9 | 1 | -9
COc1ccc(Nc2nc(N)nc(CSc3nccn3C)n2)cc1 | 55* | -69 | -69 | 9 | -14 | -7
CC(=O)c1sc2nc(-c3ccccc3)cc(C)c2c1N | -22 | 12 | -1 | -3 | 56* | -11
O=C(NC(=S)Nc1ccc(CN2CCCCC2)cc1)c1cccc(OCc2ccccc2)c1 | 16 | -21 | -5 | 10 | 73* | -2
O=c1c(-c2ccc3c(c2)OCCO3)coc2cc(O)cc(O)c12 | 71* | -96 | -158 | 26 | 5 | -9
COc1ccc(C(C)N2CC34C=CC(O3)C(C(=O)O)C4C2=O)cc1 (stereo not given) | -69 | 13 | 3 | -64* | -1 | -3
CC(NC(=O)c1ccccc1Br)c1nnc(SCC(=O)NC2=NCCS2)n1C (stereo not given) | 11 | -7 | 17 | 0 | 11 | -14
CC[C@@H]1CC=C[C@H]2[C@H]1C(=O)N(Cc1ccccc1)[C@H]2c1cc(C)ccc1F | -3 | 21 | -57 | 4 | 34 | .
Cc1csc(=O)n1CC(=O)OCC(=O)c1c(N)n(CC(C)C)c(=O)n(C)c1=O | -7 | 15 | -2 | -9 | 10 | .
